# Measurements as given in PMC3774303 (Journal of medicinal chemistry, 2013).
# “Also recorded” adds a separate entry of the source.
# Assays:
# [1] = target: T1, CT-L proteolytic activity of the purified rabbit 20S proteasome (Oryctolagus cuniculus, UniProt G1T4Q9); experiment: CT-L proteolytic activity assay, fluorogenic peptide Suc-Leu-Leu-Val-Tyr-AMC; assay type: biochemical; conditions: for IC50: IC50 (μM) CT-L, 1 nM purified 20S rabbit proteasome, 20 μM Suc-Leu-Leu-Val-Tyr-AMC, 1 h at 37 °C, average of 2 or more determinations; for fold loss of CT-L activity compared to 11ad: relative to 11ad
# T1 sequence (G1T4Q9 60-263): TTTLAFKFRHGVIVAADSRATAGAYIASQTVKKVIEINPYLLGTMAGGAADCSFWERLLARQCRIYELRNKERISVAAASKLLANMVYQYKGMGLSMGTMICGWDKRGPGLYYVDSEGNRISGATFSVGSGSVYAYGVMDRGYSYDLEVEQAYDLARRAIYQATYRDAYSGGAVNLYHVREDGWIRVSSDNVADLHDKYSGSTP
# [2] = target: T2, T-L activity of purified 20S rabbit proteasome (Oryctolagus cuniculus, UniProt G1SWK8); experiment: T-L proteolytic activity assay, fluorogenic peptide Bz-Val-Gly-Arg-AMC; assay type: biochemical
# T2 sequence (G1SWK8 44-271): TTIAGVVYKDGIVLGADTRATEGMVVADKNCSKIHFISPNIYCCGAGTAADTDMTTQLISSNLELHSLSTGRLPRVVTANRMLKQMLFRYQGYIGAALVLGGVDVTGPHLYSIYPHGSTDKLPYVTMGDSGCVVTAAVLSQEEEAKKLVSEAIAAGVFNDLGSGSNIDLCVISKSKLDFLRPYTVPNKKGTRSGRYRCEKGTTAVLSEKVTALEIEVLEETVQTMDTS
# [3] = target: PGPH-L activity of purified 20S rabbit proteasome (Oryctolagus cuniculus, UniProt G1T235); experiment: PGPH-L proteolytic activity assay, fluorogenic peptide Z-Leu-Leu-Glu-AMC; assay type: biochemical
# [4] = target: proteasomal CT-L activity in intact human MDA-MB-468 cancer cells (Homo sapiens, UniProt P28074); experiment: CT-L activity in intact MDA-MB-468 cells; assay type: cell-based
# MDA-MB-468 cells = experiment: MTT proliferation/survival assay; assay type: cell-based, human; conditions: 120 h incubation
# Outline: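 MDA-MB-468 cells were grown in DMEM with 10% FBS and penicillin/streptomycin at 37 °C in 5% CO2, then attached overnight. They were exposed to varying inhibitor concentrations for 120 h. MTT (1 mg/ml in fresh medium) was added for 3 h, formazan dissolved in DMSO, and absorbance read at 540 nm. IC50 came from the fit Y = M + (L–M)/(1+10^(X–logIC50)).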
# [5] = test system: CT-L activity of rabbit 20S proteasome; experiment: Dialysis using purified rabbit 20S proteasome; assay type: biochemical
# Outline: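 Dialysed (3500 MWCO) against assay buffer at 4 °C; sampled at 0, 0.25, 1, 2, 4 and 18 h. CT-L activity read with 20 μM Suc-LLVY-AMC, 1 h at 37 °C, AMC ex 355/em 460 nm. Normalised to DMSO control.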
structure (smiles),measurement,setting,value
"Cc1ccc(OCC(=O)N(Cc2nc(-c3ccc(C)cc3)no2)CC(C)C)cc1 [Compound 12a, N-Isobutyl-N-((3-p-tolyl-1,2,4-oxadiazol-5-yl)methyl)-2-(p-tolyloxy)acetamide]",fold loss of CT-L activity compared to 1,[1]; relative to compound 1,4 fold
"CC(C)N(Cc1nc(-c2ccccc2)no1)C(=O)COc1ccc(-c2ccccc2)cc1 [Compound 11q, 2-(Biphenyl-4-yloxy)-N-isopropyl-N-((3-phenyl-1,2,4-oxadiazol-5-yl)methyl)acetamide]",IC50,[1],> 10 µM
CCCc1ccc(OCC(=O)N(Cc2nc(-c3cccnc3)no2)C(C)C)cc1 [Compound 11ad],fold more potent than 1 (CT-L IC50),[1]; relative to compound 1,22 fold
same,IC50,[2],> 100 µM
same,IC50,[3],> 100 µM
same,IC50,[4],0.37 µM
same,inhibition of tumor cell survival/proliferation (MTT),MDA-MB-468 cells,inhibited survival/proliferation; also recorded: anti-proliferative activity at low micromolar concentrations
"Cc1ccc(-c2noc(CN(C(=O)COc3ccccc3)C(C)C)n2)cc1 [Compound 11k, N-Isopropyl-2-phenoxy-N-((3-p-tolyl-1,2,4-oxadiazol-5-yl)methyl)acetamide]",fold loss of CT-L activity compared to 1,[1]; relative to compound 1,14 fold
"CC(C)N(Cc1nc(-c2ccccc2)no1)C(=O)COc1ccc2cc(Br)ccc2c1 [Compound 11r, 2-(6-Bromonaphthalen-2-yloxy)-N-isopropyl-N-((3-phenyl-1,2,4-oxadiazol-5-yl)methyl)acetamide]",IC50,[1],> 10 µM
"Cc1ccc(OCC(=O)N(Cc2nc(-c3ccc(C)cc3)no2)C(C)C)cc1 [Compound 1, N-Isopropyl-N-((3-p-tolyl-1,2,4-oxadiazol-5-yl)methyl)-2-(p-tolyloxy)acetamide]",IC50,[2],> 100 µM
same,IC50,[3],> 100 µM
same,inhibition of tumor cell survival/proliferation (MTT),MDA-MB-468 cells,inhibited survival/proliferation
same,time to full recovery of CT-L activity upon dialysis,"[5]; pre-incubation with 10 μM compound for 30 min, dialysis at 4 °C",≤ 2 h
"CCCc1ccc(OCC(=O)N(Cc2nc(-c3cnccn3)no2)C(C)C)cc1 [Compound 11am, N-Isopropyl-2-(4-propylphenoxy)-N-((3-(pyrazin-2-yl)-1,2,4-oxadiazol-5-yl)methyl)acetamide]",fold loss of CT-L activity compared to 11ad,[1],3 fold
"CC(C)N(Cc1nc(-c2ccccc2)no1)C(=O)COc1ccccc1 [Compound 11j, N-Isopropyl-2-phenoxy-N-((3-phenyl-1,2,4-oxadiazol-5-yl)methyl)acetamide]",fold loss of CT-L activity compared to 1,[1]; relative to compound 1,10 fold
"CCN(Cc1nc(-c2ccc(C)cc2)no1)C(=O)COc1ccc(C)cc1 [Compound 12b, N-Ethyl-N-((3-p-tolyl-1,2,4-oxadiazol-5-yl)methyl)-2-(p-tolyloxy)acetamide]",fold loss of CT-L activity compared to 1,[1]; relative to compound 1,10 fold
"CC(=O)N[C@@H](CSC(=O)[C@]1([C@@H](O)C(C)C)NC(=O)[C@H](C)[C@@H]1O)C(=O)O [lactacystin, reference compound]",CT-L activity recovered upon dialysis,"[5]; after 18 hours of dialysis, lactacystin 2.5 μM",very little CT-L activity was recovered
"Cc1ccc(OCC(=O)N(CCc2nc(-c3ccccc3)no2)C(C)C)cc1 [Compound 23, N-Isopropyl-N-(2-(3-phenyl-1,2,4-oxadiazol-5-yl)ethyl)-2-(p-tolyloxy)acetamide]",IC50,[1],> 10 µM
"Cc1ccc(CNC(=O)N(Cc2nc(-c3ccccc3)no2)C(C)C)cc1 [Compound 14, 1-Isopropyl-3-(4-methylbenzyl)-1-((3 phenyl-1,2,4-oxadiazol-5-yl)methyl)urea]",IC50,[1],> 10 µM
"CC(C)N(Cc1nc(-c2ccccc2)no1)C(=O)COc1ccc(F)cc1 [Compound 11s, 2-(4-Fluorophenoxy)-N-isopropyl-N-((3-phenyl-1,2,4-oxadiazol-5-yl)methyl)acetamide]",fold loss of CT-L inhibitory activity compared to 11b,[1]; relative to 11b,16 fold
"CCCc1ccc(OCC(=O)N(Cc2nc(-c3ncccn3)no2)C(C)C)cc1 [Compound 11ao, N-Isopropyl-2-(4-propylphenoxy)-N-((3-(pyrimidin-2-yl)-1,2,4-oxadiazol-5-yl)methyl)acetamide]",fold loss of CT-L activity compared to 11ad,[1],40 fold
"CC(C)N(Cc1nc(-c2ccc(C(F)(F)F)cc2)no1)C(=O)COc1ccccc1 [Compound 11l, N-Isopropyl-2-phenoxy-N-((3-(4-(trifluoromethyl)phenyl)-1,2,4-oxadiazol-5-yl)methyl)acetamide]",fold loss of CT-L activity compared to 1,[1]; relative to compound 1,18 fold
